In ChEMBL document CHEMBL1136887, “Synthesis and evaluation of pharmacological profile of 1-aryl-6,7-dimethoxy-3,4-dihydroisoquinoline-2(1H)-sulfonamides” (Bioorg Med Chem, 2009):

What was measured:
Mus musculus [1] = test: Anticonvulsant activity in ip dosed DBA/2 mouse assessed as inhibition of auditory stimulation-induced clonic seizures administered 30 mins before auditory stimulation; assay type: functional; conditions: DBA/2, ip
Outline: (§1)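 DBA/2 mice (8-12 g, 22-25 days old, either sex), groups of 10, given vehicle or drug ip and exposed to auditory stimulation 30 min later. Latency to and incidence of each seizure phase scored. ED50 per seizure phase derived from dose–response curves by Litchfield–Wilcoxon, with 95% confidence limits; at least 32 animals per ED50. Fisher's exact test used for incidence.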

Mus musculus [2] = test: Anticonvulsant activity in ip dosed DBA/2 mouse assessed as inhibition of auditory stimulation-induced tonic seizures administered 30 mins before auditory stimulation; assay type: functional; conditions: DBA/2, ip; outline: as §1
Carbonic anhydrase 9 = Carbonic anhydrase 9 (Homo sapiens, UniProt Q16790); test: Inhibition of human recombinant carbonic anhydrase 9 catalytic domain by stopped flow CO2 hydration method

## COc1cc2c(cc1OC)C(c1ccc(Br)cc1)N(C(=O)CN1CCCCC1)CC2 (stereo not drawn)
Mus musculus [1]
  ED50: 12.7 µmol/kg
Mus musculus [2]
  ED50: 8.17 µmol/kg

## COc1cc2c(cc1OC)C(c1ccccc1)NCC2 (stereo not drawn)
Mus musculus [1]
  ED50: 44.8 µmol/kg
Mus musculus [2]
  ED50: 19.3 µmol/kg

## COc1cc2c(cc1OC)C(c1ccc(C)cc1)NCC2 (stereo not drawn)
Mus musculus [1]
  ED50: 48.6 µmol/kg
Mus musculus [2]
  ED50: 36.5 µmol/kg

## COc1cc2c(cc1OC)C(c1ccc(C#N)cc1)NCC2 (stereo not drawn)
Mus musculus [1]
  ED50: > 100 µmol/kg
Mus musculus [2]
  ED50: 48.6 µmol/kg

## COc1cc2c(cc1OC)C(c1ccc(F)cc1)NCC2 (stereo not drawn)
Mus musculus [1]
  ED50: 57.8 µmol/kg
Mus musculus [2]
  ED50: 26.4 µmol/kg

## COc1cc2c(cc1OC)C(c1ccc([N+](=O)[O-])cc1)N(S(N)(=O)=O)CC2 (stereo not drawn)
Mus musculus [1]
  ED50: > 100 µmol/kg
Mus musculus [2]
  ED50: > 100 µmol/kg
Carbonic anhydrase 9
  Ki: 0.48 µM

## COc1cc2c(cc1OC)C(c1ccc(N)cc1)NCC2 (stereo not drawn)
Mus musculus [1]
  ED50: 46.6 µmol/kg
Mus musculus [2]
  ED50: 28.6 µmol/kg

## COc1cc2c(cc1OC)C(c1ccccc1)N(S(N)(=O)=O)CC2 (stereo not drawn)
Mus musculus [1]
  ED50: > 100 µmol/kg
Mus musculus [2]
  ED50: 7.82 µmol/kg

## COc1cc2c(cc1OC)C(c1ccc(Br)cc1)N(S(N)(=O)=O)CC2 (stereo not drawn)
Mus musculus [1]
  ED50: > 100 µmol/kg
Mus musculus [2]
  ED50: 67.3 µmol/kg
Carbonic anhydrase 9
  Ki: 8.2 µM

## COc1cc2c(cc1OC)C(c1cccc(N)c1)NCC2 (stereo not drawn)
Mus musculus [1]
  ED50: 40.4 µmol/kg
Mus musculus [2]
  ED50: 18.2 µmol/kg

## COc1cc2c(cc1OC)C(c1cccc([N+](=O)[O-])c1)N(S(N)(=O)=O)CC2 (stereo not drawn)
Mus musculus [1]
  ED50: > 100 µmol/kg
Mus musculus [2]
  ED50: > 100 µmol/kg
Carbonic anhydrase 9
  Ki: 6.45 µM

## COc1cc2c(cc1OC)C(c1ccc(C)cc1)N(S(N)(=O)=O)CC2 (stereo not drawn)
Mus musculus [1]
  ED50: 97.1 µmol/kg
Mus musculus [2]
  ED50: 51.7 µmol/kg
Carbonic anhydrase 9
  Ki: 6.75 µM

## COc1cc2c(cc1OC)C(c1ccc(Cl)cc1)N(S(N)(=O)=O)CC2 (stereo not drawn)
Mus musculus [1]
  ED50: 23.5 µmol/kg
Mus musculus [2]
  ED50: 7.25 µmol/kg
Carbonic anhydrase 9
  Ki: 7.54 µM

## COc1cc2c(cc1OC)C(c1ccc(C#N)cc1)N(S(N)(=O)=O)CC2 (stereo not drawn)
Mus musculus [1]
  ED50: > 100 µmol/kg
Mus musculus [2]
  ED50: > 100 µmol/kg
Carbonic anhydrase 9
  Ki: 4.98 µM

## COc1cc2c(cc1OC)C(c1ccc(N)cc1)N(S(N)(=O)=O)CC2 (stereo not drawn)
Mus musculus [1]
  ED50: 17.7 µmol/kg
Mus musculus [2]
  ED50: 3.6 µmol/kg

## COc1cc2c(cc1OC)C(c1ccc(F)cc1)N(S(N)(=O)=O)CC2 (stereo not drawn)
Mus musculus [1]
  ED50: > 100 µmol/kg
Mus musculus [2]
  ED50: 41.8 µmol/kg

## COc1cc2c(cc1OC)C(c1cccc(N)c1)N(S(N)(=O)=O)CC2 (stereo not drawn)
Mus musculus [1]
  ED50: > 100 µmol/kg
Mus musculus [2]
  ED50: 65.8 µmol/kg
Carbonic anhydrase 9
  Ki: 8.13 µM

## COc1cc2c(cc1OC)C(c1ccc(Cl)cc1)NCC2 (stereo not drawn)
Mus musculus [1]
  ED50: 20.1 µmol/kg
Mus musculus [2]
  ED50: 19.3 µmol/kg

## COc1cc2c(cc1OC)C(c1ccc([N+](=O)[O-])cc1)NCC2 (stereo not drawn)
Mus musculus [1]
  ED50: 101 µmol/kg
Mus musculus [2]
  ED50: 56.1 µmol/kg

## COc1cc2c(cc1OC)C(c1ccc(Br)cc1)NCC2 (stereo not drawn)
Mus musculus [1]
  ED50: 30.6 µmol/kg
Mus musculus [2]
  ED50: 12.5 µmol/kg

## COc1cc2c(cc1OC)C(c1cccc([N+](=O)[O-])c1)NCC2 (stereo not drawn)
Mus musculus [1]
  ED50: 19.3 µmol/kg
Mus musculus [2]
  ED50: 7.2 µmol/kg

## COc1cc2c(cc1OC)C(c1ccc(Cl)cc1)N(C(C)=O)CC2 (stereo not drawn)
Mus musculus [1]
  ED50: 4.18 µmol/kg
Mus musculus [2]
  ED50: 2.39 µmol/kg

## CC1(C)O[C@@H]2[C@@H](CO[C@@]3(COS(N)(=O)=O)OC(C)(C)O[C@@H]23)O1 [TOPIRAMATE]
Mus musculus [1]
  ED50: 35.7 µmol/kg
Mus musculus [2]
  ED50: 18 µmol/kg
